Measurements from the EternaBench riboswitch data.

What was measured:
MS2 coat protein [1] = experiment: apparent Kd, MS2 coat protein; higher = weaker binding; RNA-MaP array; tryptophan 2.4 mM where present
How it was run: (§1)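 On Illumina sequencing-chip clusters, designs were transcribed by stalled E. coli RNA polymerase and titrated with SNAP-549-labelled MS2 coat protein (0.7 or 1.5 nM, doubling to 3 µM), without and then with constant ligand, in 100 mM Tris-HCl pH 7.5, 80 mM KCl, 4 mM MgCl2, BSA, DTT, yeast tRNA and Tween-20. Apparent Kd is the median of filtered per-cluster curve fits to green signal normalised to red-channel RNA signal and control-cluster median Fmax.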

MS2 coat protein [2] = experiment: apparent Kd, MS2 coat protein; higher = weaker binding; RNA-MaP array; theophylline 2 mM where present
How it was run: as §1

[3] = designed as: ON switch for tryptophan, no ligand
[4] = ligand present: tryptophan, designed as: ON switch for tryptophan
[5] = designed as: OFF switch for tryptophan, no ligand
[6] = ligand present: tryptophan, designed as: OFF switch for tryptophan
[7] = designed as: OFF switch for theophylline, no ligand
[8] = ligand present: theophylline, designed as: OFF switch for theophylline
[9] = designed as: ON switch for theophylline, no ligand
[10] = ligand present: theophylline, designed as: ON switch for theophylline

AAUUAUCAGUCGGCCGCCACUGACACAUGAGGAUCACCCAUGUAAUAUGGGUAAAAUUAACUGAACAGGACCGGGACAAAUGCUA
apparent Kd (MS2 coat protein [1]; [3]): 381 nM
apparent Kd (MS2 coat protein [1]; [4]): 649 nM

AACACAUGAGGAUCACCCAUGUUCUCGUGUCGAGGACCGGUACGGCCGCCACUCGGUUCUCGCGAGGAUGGUCAAAGACUAUCCA
apparent Kd (MS2 coat protein [1]; [3]): 47.7 nM
apparent Kd (MS2 coat protein [1]; [4]): 42 nM

AGCACAUGAGGAUCACCCAUGUGUCGGUACCGAGGACCGGUACGGCCGCCACUCGCAGGACAUGAGGAUCACCCAUGUGCCGCCG
apparent Kd (MS2 coat protein [1]; [3]): 25.1 nM
apparent Kd (MS2 coat protein [1]; [4]): 25.4 nM

UGGGUCGGAUGAGUAAAUUGUCGGACUCAUCGAGGACCGGUACGGCCGCCACUCGGUUGUACAUGAGGAUCACCCAUGUCAGGGU
apparent Kd (MS2 coat protein [1]; [3]): 364 nM
apparent Kd (MS2 coat protein [1]; [4]): 223 nM

ACGUUGUAGUCGGCCGCCACUGUUUUCAUGUUCAACAUGAGGAUCACCCAUGUACCUUUUUUUAUCAGGACCGGGACGUAUUCGA
apparent Kd (MS2 coat protein [1]; [3]): 93.2 nM
apparent Kd (MS2 coat protein [1]; [4]): 40.7 nM

GGCACAUAGUCGGCCGCCACUAGGGUGUAGUGGAAUAACAUGAGGAUCACCCAUGUAUUUGGGACUAGGACCGGGACUAUGUGCC
apparent Kd (MS2 coat protein [1]; [5]): 25.2 nM
apparent Kd (MS2 coat protein [1]; [6]): 20 nM

UAUUAUCAGUCGGCCGCCACUGACACAUGAGGAUCACCCAUGUAAUUUGGGUUAUAUAUAAAUUACAGGACCGGGACAAAGGCUA
apparent Kd (MS2 coat protein [1]; [5]): 358 nM
apparent Kd (MS2 coat protein [1]; [6]): 295 nM

UAAUGCAGGUCGGCCGCCACUACAAACAUGAGGAUCACCCAUGUAGUUACUGGGUGAAGUGGCAGUAGGACCGGGACCUGCAUAA
apparent Kd (MS2 coat protein [1]; [3]): 289 nM
apparent Kd (MS2 coat protein [1]; [4]): 342 nM

CUGCUACAUGAGGAUCACCCAUGUGGAGAUACCAGCCUGAACGAUGGCCCUUGGCAGCUCUUAGCUGGUGAUCAUAUAUUUCAGA
apparent Kd (MS2 coat protein [2]; [7]): 30.5 nM
apparent Kd (MS2 coat protein [2]; [8]): 146 nM

GAUCUGUCGGGUGAUACCAGCCUCGGCACAUCUCGUGCCGAACAUGAGGAUCACCCAUGUGGCCCUUGGCAGCACAUGACAAAUC
apparent Kd (MS2 coat protein [2]; [9]): 362 nM
apparent Kd (MS2 coat protein [2]; [10]): 55.1 nM

AUCGUACCUGAUGAUACCAGCAUGUGAUCAUAACAUGAGGAUCACCCAUGUAAUCAGUGAUGCCCUUGGCAGCAUAGUCGAUACA
apparent Kd (MS2 coat protein [2]; [9]): 153 nM
apparent Kd (MS2 coat protein [2]; [10]): 55.9 nM

AUCGUACCUGAUGAUACCAGCAUGUGCUCGUAACAUGAGGAUCACCCAUGUGAUCAGUAAUGCCCUUGGCAGCAUGAUCGGUACA
apparent Kd (MS2 coat protein [2]; [9]): 57.9 nM
apparent Kd (MS2 coat protein [2]; [10]): 14.3 nM

GCUGUAAGUGCAGAUACCAGCAGGUGAUAUUUCAUAUGACAUGAGGAUCACCCAUGUAACUGCCCUUGGCAGCUGCACUUACAGC
apparent Kd (MS2 coat protein [2]; [9]): 373 nM
apparent Kd (MS2 coat protein [2]; [10]): 40.9 nM

UAUACAUGGGAUACCAUGGAUCCGAGUGAUACCAGCUAUCCGAAUAGCCCUUGGCAGCACAGUACAUGAGGAUCACCCAUGUAUA
apparent Kd (MS2 coat protein [2]; [9]): 27.5 nM
apparent Kd (MS2 coat protein [2]; [10]): 33 nM

CGAUACGUAACUGAUACCAGUGUACUGACAUGAGGAUCACCCAUGUUGGGUUUUGUUGUACACCCUUGGCAGCAGAAUCGUAUCG
apparent Kd (MS2 coat protein [2]; [7]): 67.5 nM
apparent Kd (MS2 coat protein [2]; [8]): 96.1 nM

AGAUUACAUGUUAUAAUACGGUAUACUGAUACCAGUGUUUCUAUUCACCCUUGGCAGCAGCAACAUGAGGAUCACCCAUGUAUUA
apparent Kd (MS2 coat protein [2]; [9]): 17.1 nM
apparent Kd (MS2 coat protein [2]; [10]): 16 nM

GAGCUGAUGUAGAAAUUUUAUUUCUGAGAUACCAGUACAGAAAUGUACCCUUGGCAGCUCAGUUUUACAUGAGGAUCACCCAUGU
apparent Kd (MS2 coat protein [2]; [7]): 12.2 nM
apparent Kd (MS2 coat protein [2]; [8]): 15 nM

CAGGUGCAGUCAGAUACCAGAUCUGCACAUGAGGAUCACCCAUGUGUAAUGAGUUCAAAGAUCCCUUGGCAGCUGUGUGAUCCGA
apparent Kd (MS2 coat protein [2]; [9]): 165 nM
apparent Kd (MS2 coat protein [2]; [10]): 193 nM

AGCGACAUGCGUGAUACCAGCUACAUGAGGAUCACCCAUGUAAGUAGGAAACUACUGUGUAGCCCUUGGCAGCAUAGUGCAUGUC
apparent Kd (MS2 coat protein [2]; [7]): 13.5 nM
apparent Kd (MS2 coat protein [2]; [8]): 41.5 nM

UGUAACAUGAGGAUCACCCAUGUAAGUGAUACCAGAUAAGUAGUAGUCCCUUGGCAGCAUAUUGGGAAAGUGUAUAGUGUAUAUG
apparent Kd (MS2 coat protein [2]; [9]): 53.3 nM
apparent Kd (MS2 coat protein [2]; [10]): 61.7 nM

UCGUGUGUUUCGGAUACCAGUGAAAUCGAUACAUGAGGAUCACCCAUGUGAGAGGAUGUACACCCUUGGCAGCUGGCUGUUGCGG
apparent Kd (MS2 coat protein [2]; [9]): 42.4 nM
apparent Kd (MS2 coat protein [2]; [10]): 42.6 nM

ACAUCCAGGUUAAUCGUGGGCAUGGUCGAUACCAGUAUUUUAAUCUACCCUUGGCAGCGACAUGAGGAUCACCCAUGUGCGAUGA
apparent Kd (MS2 coat protein [2]; [7]): 24.6 nM
apparent Kd (MS2 coat protein [2]; [8]): 36.3 nM

AUUUUCAUGGUCAUAUAUAUAUCUUCAGAUACCAGACUAUAUUAAGUCCCUUGGCAGCUGUUACAUGAGGAUCACCCAUGUUAUA
apparent Kd (MS2 coat protein [2]; [7]): 127 nM
apparent Kd (MS2 coat protein [2]; [8]): 36.2 nM

AGCCUCAUACAUGAGGAUCACCCAUGUGAUACCAGUCAGGAAACUGACCCUUGGCAGCGCAUGAGGAUCACCCAUGCGCGAGGCA
apparent Kd (MS2 coat protein [2]; [7]): 59.7 nM
apparent Kd (MS2 coat protein [2]; [8]): 113 nM

CCUGCGUUUCUUUUCUUUCGCAGGAAUGAUACCAGUAGGGAAACCUACCCUUGGCAGCAUGGGUAACAUGAGGAUCACCCAUGUU
apparent Kd (MS2 coat protein [2]; [9]): 473 nM
apparent Kd (MS2 coat protein [2]; [10]): 82.2 nM

CAAGAAGUAACUGAUACCAGUGUACUGACAUGAGGAUCACCCAUGUUGGGUUUUGUUGUACACCCUUGGCAGCAGAAUCUUCUUG
apparent Kd (MS2 coat protein [2]; [7]): 66.8 nM
apparent Kd (MS2 coat protein [2]; [8]): 90.5 nM

UGCUGACAAGGACAUGGAUGAUCAGCUGAUACCAGCCUGGAAACAGGCCCUUGGCAGCAGCACAUGAGGAUCACCCAUGUAAUAA
apparent Kd (MS2 coat protein [2]; [7]): 33.7 nM
apparent Kd (MS2 coat protein [2]; [8]): 66.3 nM

CCUGCUACGGGAAACCGUAGCAGGAAUGAUACCAGUAGGAAAGACUACCCUUGGCAGCAUGGGAAACAUGAGGAUCACCCAUGUU
apparent Kd (MS2 coat protein [2]; [9]): 56.3 nM
apparent Kd (MS2 coat protein [2]; [10]): 56.6 nM

GGUGGUGUGACGGAUACCAGCCACCGCGGCAACGCAACAUGAGGAUCACCCAUGUUGGGUGGCCCUUGGCAGCUGUCGUGCGGCG
apparent Kd (MS2 coat protein [2]; [9]): 96.5 nM
apparent Kd (MS2 coat protein [2]; [10]): 84.7 nM

GGUGGAGGCGUGGGACUUGUCUGAACGGAUACCAGCCACAUCACGGGCCCUUGGCAGCUGUACAUGAGGAUCACCCAUGUCGGUC
apparent Kd (MS2 coat protein [2]; [7]): 32.3 nM
apparent Kd (MS2 coat protein [2]; [8]): 93.7 nM

AACUGGACCCGUGAUACCAGAGACAUGAGGAUCACCCAUGUACAUGAGGAUCACCCAUGUCUCCCUUGGCAGCACCGCAGGGAGC
apparent Kd (MS2 coat protein [2]; [7]): 97.5 nM
apparent Kd (MS2 coat protein [2]; [8]): 393 nM

UGACAUUGCUGCGAUACCAGACAUGAGGAUCACCCAUGUGCCAAAUAAACGUACAUAAAUGUCCCUUGGCAGCGCAGCAAUGUCU
apparent Kd (MS2 coat protein [2]; [7]): 64.4 nM
apparent Kd (MS2 coat protein [2]; [8]): 752 nM

AGUAUACAUUCUGAUACCAGAGACAUGAGGAUCACCCAUGUCCGAUCGUCCUGCCUCAGACUCCCUUGGCAGCAGGAUAUGUGCU
apparent Kd (MS2 coat protein [2]; [7]): 16.2 nM
apparent Kd (MS2 coat protein [2]; [8]): 27.6 nM

AAACUAACGAGAGGAAACCUCGAGGGUGAUACCAGCACAUAAGGGUGCCCUUGGCAGCACCGACGUACAUGAGGAUCACCCAUGU
apparent Kd (MS2 coat protein [2]; [9]): 162 nM
apparent Kd (MS2 coat protein [2]; [10]): 65 nM

UCACGACGCAUGGAUACCAGCGACAUGAGGAUCACCCAUGUAUGAGGAUCAGCCAUGUUAUGCCCUUGGCAGCCACGAAGGUCAU
apparent Kd (MS2 coat protein [2]; [7]): 14.1 nM
apparent Kd (MS2 coat protein [2]; [8]): 64.1 nM

CAAUACGUAACUGAUACCAGUGUACUGACAUGAGGAUCACCCAUGUUGGGUUUUGUUGUACACCCUUGGCAGCAGAAUCGUAUUG
apparent Kd (MS2 coat protein [2]; [7]): 70.1 nM
apparent Kd (MS2 coat protein [2]; [8]): 93.7 nM

UUUUAACAUGAGGAUCACCCAUGUAAUGAUACCAGAGACGAAAGUCUCCCUUGGCAGCAUAUAUCAUUACUCAUAGGAAACUAUG
apparent Kd (MS2 coat protein [2]; [9]): 17.5 nM
apparent Kd (MS2 coat protein [2]; [10]): 16 nM

AUUAAAAGUUGUGAUACCAGACGAACAUGAGGAUCACCCAUGUAACUUUUAGGUGUUGUAGUCCCUUGGCAGCACUAUGUAGUUA
apparent Kd (MS2 coat protein [2]; [9]): 43.6 nM
apparent Kd (MS2 coat protein [2]; [10]): 38.2 nM

ACAUGAGGAUCACCCAUGUGGCGACUUGAUACCAGACCCGCACUAGUCCCUUGGCAGCAACUACGUGUGGGACACCCAUGUUAAG
apparent Kd (MS2 coat protein [2]; [7]): 16.9 nM
apparent Kd (MS2 coat protein [2]; [8]): 22 nM

CCGAACAUGAGGAUCACCCAUGUUAGGGAUACCAGCCCAGACAUGGGCCCUUGGCAGCUCUAUAGCUGACGAAAGUCAGCAUCGG
apparent Kd (MS2 coat protein [2]; [9]): 58.5 nM
apparent Kd (MS2 coat protein [2]; [10]): 30.5 nM
